bovine MsrA act: bovine MsrA enzyme activators, primary screen, biochemical, absorbance, HTS; purified bovine MsrA, absorbance read-out; AID 602163, 2012; 360,000 compounds, 0.3% hits; Methionine sulfoxide reductase A (Bos taurus); activation, % at 10.6 µM; in the data active = activation above about 7.5%;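 also: 0% = vehicle and 100% = reference activator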
MsrA inhibitor: bovine MsrA enzyme inhibitors, primary screen, biochemical, absorbance, HTS; purified bovine MsrA, absorbance read-out; inhibition, % at 15.5 µM; 360,000 compounds, 0.75% hits; AID 651718, 2012; in the data active = inhibition above about 4.5%;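 also: 0% = vehicle wells with enzyme and 100% = reference inhibitor wells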
NR2E3 ag-1: inhibitors of NR2E3-RetCOR corepressor binding, primary screen, NR2E3 agonist project, biochemical, TR-FRET, GST-NR2E3, biotin-RetCOR | AID 2300, 2010 | inhibition of corepressor binding, % at 4.78 µM | 320,000 compounds, 0.12% hits | 1536-well | Photoreceptor-specific nuclear receptor (Homo sapiens), Q9Y5X4;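 active = percent inhibition above the cutoff of mean plus 3 SD of all tested compounds, set per screening campaign, cut at about 20% in these data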;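 also: 0% = DMSO wells and 100% = biotin wells as full block of FRET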
Target sequence (Q9Y5X4 whole entry, looked up): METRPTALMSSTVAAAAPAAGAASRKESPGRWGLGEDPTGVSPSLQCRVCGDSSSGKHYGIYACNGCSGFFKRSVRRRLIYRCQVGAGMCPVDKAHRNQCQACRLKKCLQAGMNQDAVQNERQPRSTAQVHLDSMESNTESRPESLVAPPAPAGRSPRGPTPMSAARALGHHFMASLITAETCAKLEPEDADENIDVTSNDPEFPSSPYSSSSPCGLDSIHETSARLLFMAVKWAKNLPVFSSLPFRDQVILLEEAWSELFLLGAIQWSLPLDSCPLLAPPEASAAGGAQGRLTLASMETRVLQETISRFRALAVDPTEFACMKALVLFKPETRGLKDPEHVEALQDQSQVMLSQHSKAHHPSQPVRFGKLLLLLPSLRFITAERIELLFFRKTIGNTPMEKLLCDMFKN
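Format: 1536-well format; test system: GST-NR2E3 and biotin-RetCOR proteins; read-out basis: percent inhibition of TR-FRET ratio; timing: 5 h incubation at 4 °C; detection: time-resolved FRET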
NR2E3 ag-2: NR2E3 agonists in two-hybrid cells, primary screen, cell-based, luminescence, CHO-S, Gal4-NCOR/VP16-NR2E3. Photoreceptor-specific nuclear receptor (Homo sapiens), Q9Y5X4. luciferase. inhibition of corepressor binding, % at 3.98 µM. 360,000 compounds, 0.35% hits;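 active = inhibition above the mean of all tested compounds plus 3 SD, cut at about 70% in these data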;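 also: 0% = DMSO with NR2E3 transfected cells and 100% = cells lacking NR2E3 construct; higher means lower luciferase signal from less NR2E3 corepressor binding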
GalR3 antagonist: GalR3 antagonists in HEK293 cells, primary screen, cell-based, fluorescence readout. Galanin receptor type 3 (Homo sapiens), O60755. HEK293 GalR3-CNG cAMP membrane potential fluorescence; galR3 body fused to GalR1 C-terminus. inhibition, % at 3 µM. 360,000 compounds, 0.44% hits. AID 651719, 2012;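 active = inhibition above the screen-wide average plus 3 SD, cut at about 13% in these data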;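 also: forskolin and galanin both at EC90 stimulate the cells; cAMP rise reported by CNG channel membrane potential dye signal; 0% = forskolin plus galanin with DMSO and 100% = forskolin alone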
Target sequence (O60755 1-299 limits assumed): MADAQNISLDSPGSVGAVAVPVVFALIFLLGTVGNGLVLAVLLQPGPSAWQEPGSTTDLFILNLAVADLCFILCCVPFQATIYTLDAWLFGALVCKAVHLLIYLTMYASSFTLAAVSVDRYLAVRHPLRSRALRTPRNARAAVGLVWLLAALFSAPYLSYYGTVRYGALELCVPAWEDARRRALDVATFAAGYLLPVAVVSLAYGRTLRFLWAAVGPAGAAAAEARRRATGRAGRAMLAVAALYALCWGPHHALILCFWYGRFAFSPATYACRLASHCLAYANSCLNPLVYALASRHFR
NadD inh: inhibitors of S. aureus NadD, primary screen, biochemical, colorimetric, uHTS; Nicotinate-nucleotide adenylyltransferase NadD (Staphylococcus aureus N315); 360,000 compounds, 0.78% hits; inhibition, % at 20 µM; purified NadD enzyme, colorimetric absorbance read-out; in the data active = inhibition above about 26%
NR2E3 ag confirm: NR2E3 agonist confirmation in cells, cell-based, luminescence, CHO-S two-hybrid; shares compounds with NR2E3 ag-2; CHO-S mammalian two-hybrid NR2E3-NCOR, luciferase luminescence; inhibition, % at 3.98 µM; 2,300 compounds, 51% hits;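 active = average inhibition above a cutoff equal to the mean inhibition of all tested compounds plus one SD, cut at about 70% in these data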;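 also: 0% = DMSO in NR2E3 cells and 100% = DMSO in cells lacking NR2E3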
GAL4-VP16 luc: GAL4-VP16 reporter modulators, confirmation, counter-screen for NR2E3 agonist project, cell-based, luminescence, CHO-S, high throughput. inhibition, % at 3.98 µM. 2,300 compounds, 29% hits. CHO-S GAL4-VP16 luciferase reporter. AID 624379, 2012. shares compounds with NR2E3 ag-2;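 active = mean inhibition above a cutoff equal to the average over all tested compounds plus one standard deviation, cut at about 70% in these data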;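 also: luciferase from a UAS reporter driven by GAL4-VP16 transactivation; 0% = DMSO with VP16-transfected cells and 100% = DMSO with cells lacking VP16; higher means less reporter light so more repression of VP16 activity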
An asterisk follows results filed as active; . = no result shown. Compounds with a hit are over-represented: about 2.5% of the library has one in this group of screens.

SMILES	bovine MsrA act	MsrA inhibitor	NR2E3 ag-1	NR2E3 ag-2	GalR3 antagonist	NadD inh	NR2E3 ag confirm	GAL4-VP16 luc
CC(=O)c1c(C)oc2ccc(N(C(C)=O)S(=O)(=O)c3ccc(Br)cc3)cc12	2.5	0.4	7.0	89.9*	1.4	-10.5	90.4*	72.6*
O=C(CSc1nnc(NC(=O)C2CC2)s1)NCc1ccc(F)cc1	-5.2	-0.2	0.5	7.6	-3.2	-8.3	.	.
Cc1nn(CCC#N)c(NC(=O)c2ccc(Cl)cc2)c1P(=O)(Nc1ccc([N+](=O)[O-])cc1)N1CCOCC1 (stereo unspecified)	-13.3	2.2	3.7	23.3	-5.9	-0.2	.	.
O=C(Cc1ccc(-c2ccccc2)cc1)Nc1ccccn1	-1.1	-0.1	2.8	72.3*	-10.5	3.6	69.3	-12.8
CCOC(=O)c1cnc2ccc(C)cn2c1=O	-5.7	3.9	1.0	-4.5	-4.8	-2.8	.	.
Cc1ccc(S(=O)(=O)N2CCOCC2)cc1NC(=O)Cn1c(=O)ccn(Cc2ccccc2)c1=O	6.5	-0.1	.	12.9	-4.5	4.7	.	.
O=C1C2C(C(=O)N1/N=C/c1cc(Br)cc([N+](=O)[O-])c1O)C1C=CC2C12CC2 (stereo unspecified)	0.2	2.1	2.7	9.8	2.7	10.4	.	.
CCOC(=O)N1CCN(C(=O)c2cccn3c(=O)c4cc(Br)ccc4nc23)CC1	-4.9	-1.1	0.8	-16.3	-2.3	-3.2	.	.
Cc1cc(C(=O)OCC(=O)Nc2ccc(F)cc2)c(C)o1	-1.4	1.7	1.2	73.7*	-2.2	6.8	-13.1	11.2
CCCCN1C(C(=O)Nc2cc(C)on2)=C(O)c2ccccc2S1(=O)=O	-3.4	3.1	2.8	-7.7	-6.7	-0.5	.	.
COc1cnc(-c2ccccn2)nc1Sc1cccc(Cl)c1	-8.6	0.0	0.4	52.4	-5.1	17.5	62.6	4.6
Cc1ccccc1S(=O)(=O)N(C)C[C@@H]1OCc2cnnn2CCCC(=O)N([C@@H](C)CO)C[C@@H]1C	-3.3	0.3	.	-36.1	-6.2	-4.9	.	.
CC(=O)N1c2ccc(S(=O)(=O)N3CCC(C(=O)N4CCN(c5cccc(C(F)(F)F)c5)CC4)CC3)cc2CC1C (stereo unspecified)	-9.5	0.2	-1.2	99.2*	-4.0	3.0	88.6*	75.8*
C=Cn1cc[n+](CC(=O)c2cccs2)c1	-1.9	-0.8	-1.3	-7.8	-7.3	-5.6	.	.
CC(C)COCC(O)CC(Cc1ccccc1)C(=O)NN (stereo unspecified)	-1.6	0.3	-2.8	-10.3	0.1	-0.2	.	.
O=C1NC(=O)/C(=C/c2ccccc2OCc2ccccc2)S1	-3.5	2.5	4.5	51.0	-4.4	-9.2	57.4	45.2
COc1ccc(/C(C)=N\Nc2nc(-c3ccc(Cl)cc3)cc(C(F)(F)F)n2)cc1OC	-0.7	0.9	-1.0	3.7	-3.2	-0.4	.	.
O=C(c1ccccc1)C(c1ccccc1)c1ccccc1	-3.2	1.7	-3.2	-20.7	-3.8	-7.8	.	.
Cc1c(Cl)c([N+](=O)[O-])nn1CCCC(=O)Nc1cccc(O)c1	-0.6	0.9	-2.0	-1.8	-2.6	-9.2	.	.
Cc1nn(Cc2ccc(Cl)cc2)c(C)c1NC(=O)c1cc(-c2ccc3c(c2)OCO3)on1	4.4	-0.5	-1.4	57.9	-8.2	9.8	74.5*	51.4
COc1ccc(-n2c(-c3ccccc3)nnc2-c2ccc(Cl)cc2)cc1	-12.5	-0.8	2.8	-3.5	-5.0	1.6	.	.
CN(C)c1nc(=NCc2cccs2)ss1	1.9	1.6	.	96.6*	-5.2	-2.9	23.0	-9.8
Cc1ccc2sc(N3CCN(C(=O)C4=COCCO4)CC3)nc2c1C	-9.2	1.0	-0.7	59.0	-1.9	-6.7	60.5	38.0
CCN1CCN(Cc2ccc(NC(=O)c3ccc(C)c(NC(=O)c4ccno4)c3)cc2C(F)(F)F)CC1	-1.1	0.5	1.8	36.5	5.2	-4.9	55.3	14.9
CCOC(=O)C1CCCN(S(=O)(=O)c2ccc(S(=O)(=O)N(CC)CC)cc2)C1 (stereo unspecified)	-2.8	-0.2	0.9	83.7*	92.0*	2.3	97.1*	88.5*
SMILES	bovine MsrA act	MsrA inhibitor	NR2E3 ag-1	NR2E3 ag-2	GalR3 antagonist	NadD inh	NR2E3 ag confirm	GAL4-VP16 luc
Cc1ccccc1Nc1nc(N)nc(CSc2nc3ccccc3c(=O)n2C)n1	-4.7	0.8	-0.5	87.9*	0.3	5.9	12.6	31.9
CCc1cc(C=C(Cl)Cl)oc(=O)c1C	-3.9	.	-1.0	-16.5	.	1.8	.	.
COc1ccc(C(=O)c2sc(NC(C)C)nc2N)cc1OC	-4.5	3.7	2.9	59.2	-1.9	8.8	36.6	10.3
CC1=CCC(C(=O)O)C(C(=O)Nc2ccc(-c3nc4ccc(C)cc4s3)cc2)C1 (stereo unspecified)	-7.0	3.4	2.5	50.5	-3.1	10.0	55.1	-37.5
O=C(N/N=C\c1ccco1)Nc1cccc(Cl)c1	-1.9	1.6	-0.5	-100.5	-1.5	2.9	.	.
COc1ccccc1C(NC(=O)C1CCN(CCOc2ccccc2)CC1)c1ccccn1 (stereo unspecified)	-2.0	1.1	.	20.3	-4.4	0.4	.	.
CC1CCN(c2ccc3nnc(CCC(=O)Nc4ccc(F)c(F)c4)n3n2)CC1	-1.6	-0.6	-2.8	-10.1	-8.0	-2.4	.	.
Cc1cccc(-n2c(C)cc(/C=C3\C(=N)N4N=C(CC(C)C)SC4=NC3=O)c2C)c1	-1.9	-0.2	0.8	-23.9	-3.0	26.4	.	.
O=C(CSc1nnc(NC(=O)C2CC2)s1)NCc1ccccc1	-3.2	-0.4	1.8	68.1	-6.6	3.9	-24.6	-8.6
Cc1ccc(-n2c(C)nc3c(cnn3-c3ccc(F)cc3)c2=O)cc1C	-3.7	-0.9	-0.3	54.5	-1.4	-3.2	88.1*	60.0
COc1ccc(OCc2cc(C(=O)N3CCCC(CO)C3)no2)c2ccccc12 (stereo unspecified)	7.2	-1.1	-1.0	-111.0	-0.9	3.7	.	.
CC12C=CC(=O)C=C1C(F)CC1C3CCC(O)(C(=O)CO)C3(C)CC(O)C12F (stereo unspecified)	-3.1	-1.6	.	23.5	-1.9	-4.9	.	.
Cc1ccnc(NC(=O)Cc2ccc(-c3ccccc3)cc2)c1	-3.4	0.4	1.7	92.6*	-5.3	3.3	97.9*	-23.7
Cc1ccc(S(=O)(=O)N2CCN(C(=O)c3cc(S(=O)(=O)N4CCOCC4)ccc3Cl)CC2)c(C)c1	-1.7	-1.1	.	15.0	-7.2	4.1	.	.
